Assay outcomes as filed in PubChem.
Most compounds without a hit are left out; they make up all but 4.1% or so of the library.
KCNK3 inh: human KCNK3 channel inhibition, primary screen; O14649; CHO-KCNK3 thallium flux, FluxOR fluorescence; active compounds read low; B-score at 10 µM; actives 0.84% (n = 340,000);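 active means B-score under library mean minus 4 SD, starting fluorescence ratio at most library mean plus 5 SD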;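 further: more negative B-score means stronger inhibition of thallium flux through KCNK3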
KCNK9 block: blocks the human KCNK9 two-pore domain potassium channel; B-score at 10 µM; Q9NPC2; HEK293 KCNK9, FluxOR thallium flux fluorescence; active compounds read low; actives 1.2% (n = 310,000);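 active means ratio B-score over 3 SD below the library mean, with starting fluorescence within 5 SD of its mean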;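 further: negative B-score means less thallium flux so channel inhibition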
Target sequence (Q9NPC2 whole entry, looked up, the tested form may be a part): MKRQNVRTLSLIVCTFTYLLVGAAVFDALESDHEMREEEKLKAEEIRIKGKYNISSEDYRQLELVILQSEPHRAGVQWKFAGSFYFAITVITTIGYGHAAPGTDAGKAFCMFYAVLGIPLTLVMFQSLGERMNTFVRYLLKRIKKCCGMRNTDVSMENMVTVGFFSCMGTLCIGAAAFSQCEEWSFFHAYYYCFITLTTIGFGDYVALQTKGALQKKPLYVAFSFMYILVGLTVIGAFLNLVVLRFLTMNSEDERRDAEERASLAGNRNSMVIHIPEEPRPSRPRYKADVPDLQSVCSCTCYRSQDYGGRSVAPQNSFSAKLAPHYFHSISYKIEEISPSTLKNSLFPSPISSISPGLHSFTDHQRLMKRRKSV
KCNQ1 pot: potentiates or activates the human KCNQ1 potassium channel; P51787; CHO-K1 KCNQ1, thallium flux FluxOR fluorescence; active compounds read high; B-score at 10 µM; actives 0.35% (n = 310,000);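 active means fluorescence ratio B-score, a plate-corrected score, at least three library SD, with initial intensity B-score within 5 SD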
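assay system = CHO-K1 cells stably expressing KCNQ1 | medium = assay buffer, equal DMSO in all wells | timing = 37 °C overnight plating, 90-min dark dye load, 20-min compound pretreatment | measured by = kinetic FluxOR thallium fluorescence, 10-s 1-Hz baseline, 110-s post-stimulus read | measure = fluorescence change relative to baseline, converted to B score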
KCNQ1 block: inhibitors of human KCNQ1 potassium channel; AID 2642; CHO-K1 KCNQ1, FluxOR thallium flux fluorescence; active compounds read high; actives 1.3% (n = 310,000); P51787; B-score at 10 µM;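 active means compounds whose thallium flux B-score, printed positive for inhibition, exceeds three library SD while starting fluorescence stays within three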;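 further: channel opened by potassium depolarization with thallium stimulus after 20 min compound exposure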
Cl transport mod: modulators of human KCC2 chloride dependent transport; Q9H2X9; KCC2 cells, thallium flux FluoZin-2 fluorescence; B-score of Tl+ flux slope (higher = more flux/activation; lower = inhibition) at 10 µM; actives 2.2% (n = 190,000); AID 1456;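 active means thallium flux slope and its plate-corrected score both differing from the plate sample mean at a set confidence after two filtering rounds, in either direction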;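 further: slope of fluorescence scaled to starting intensity during 10 to 20 s after thallium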
hERG rescue: compounds protecting human hERG from proarrhythmic drug block. Q12809. activation (rescue from dofetilide block), less the hit threshold, % at 10 µM. actives 0.51% (n = 310,000). CHO-hERG, FluxOR thallium flux, dofetilide IC70 present;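 active means activation above the mean of controls blocked by dofetilide plus 5 SD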;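 further: thallium influx through hERG after potassium depolarization seen as dye fluorescence rise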
* hit, by the source's call; i = inactive; nt = no result shown.

SMILES	KCNK3 inh	KCNK9 block	KCNQ1 pot	KCNQ1 block	Cl transport mod	hERG rescue
CC1=C(C#N)C(=O)N(C)C(C)(C)C1	i	i	i	i	2.8*	-7
Cc1ccc(-n2cnc3c(=O)[nH]cnc32)cc1	i	nt	nt	nt	nt	nt
Cc1cccc(NC(=S)NC(=O)c2cccs2)n1	i	i	i	i	18*	-5
CS(=O)(=O)c1ccccc1-c1nnc(NC(=O)c2ccc(S(=O)(=O)N3CCCC3)cc2)o1	i	i	i	i	nt	-3
Cc1cccc(C(=O)NC(=S)N2CCc3ccccc3C2)c1	i	i	13*	i	125*	21*
CCC(C)C(NC(=O)c1ccccc1NC(=O)c1ccc(OC)cc1)C(=O)NCc1ccco1 (centres undefined)	i	i	i	7*	nt	-13
Cc1ccc(Nc2nc(Cl)nc3ncn(C)c23)c(C)c1	i	nt	nt	nt	nt	nt
COc1cc(-c2cc(C(=O)Nc3cccc(C(C)=O)c3)c3ccccc3n2)cc(OC)c1OC	-11*	i	i	i	nt	-15
C[C@H](CO)N1C[C@H](C)[C@@H](CN(C)Cc2ccncc2)Oc2c(NC(=O)Cc3ccccc3)cccc2C1=O	-11*	nt	nt	nt	nt	nt
O=C(Nc1ccccc1)Nc1n[nH]c2nnc(-c3ccccc3)c(-c3ccccc3)c12	i	i	i	i	nt	-7
Cc1cc(/C=C\c2ccc3cc(N(C)C)ccc3[n+]2C)c(C)n1-c1ccccc1	-11*	nt	nt	nt	nt	nt
C[C@H](CO)N1C[C@H](C)[C@@H](CN(C)CC2CCCCC2)Oc2ccc(NS(C)(=O)=O)cc2C1=O	i	nt	nt	nt	nt	nt
CC(=NCCc1c(C)[nH]c2ccc(C)cc12)C1=C(O)CC(c2ccccc2)CC1=O (centres undefined)	i	i	i	i	0.023	-7
Cc1ccc(C(=O)NC2CCCC2)cc1S(=O)(=O)N1CCCCC1	i	i	i	i	nt	-9
COCCn1c(SCC(=O)NCc2ccccc2)nc2ccccc21	i	i	i	i	nt	-5
Fc1cccc(COc2ccccc2CNc2ccccc2)c1	i	i	i	i	0.47	0
CCN(CC)S(=O)(=O)c1cc([N+](=O)[O-])ccc1NNC(=O)Nc1ccc(Cl)c(Cl)c1	i	-7.4*	i	10*	-0.11	-8
CNC(=O)C1CC(=O)N(c2ccc(OCC(=O)Nc3ccc(OC)cc3)cc2)C1 (centres undefined)	i	nt	nt	nt	nt	nt
COc1ccc(C2NC(c3ccc(OC)cc3)C(C)C(=O)C2C)cc1 (centres undefined)	i	i	i	i	nt	-1
COc1ccc(N2C(=O)N3[C@@H]4c5ccccc5OC[C@@H]4[C@@H](c4ccccc4)[C@@]3(C)C2=O)cc1	i	nt	nt	nt	nt	nt
CSc1nc2ccc3nc(NC(=O)C4COc5ccccc5O4)sc3c2s1 (centres undefined)	i	i	i	i	0.079	-12
COc1ccc2[nH]c(=O)c(CN(Cc3ccco3)C(c3nnnn3Cc3ccccc3)C(C)C)cc2c1 (centres undefined)	i	i	i	7*	0.09	-9
COc1cccc(C(=O)NC(=S)N2CCN(c3ccc(C(F)(F)F)cc3[N+](=O)[O-])CC2)c1	i	i	i	i	8.8*	3
CCCCCC/C(C)=C1/SC(=S)NC1=O	i	i	126*	i	53*	59*
Cc1ccc(N(Cc2ccco2)C(=O)c2ccc(N3CCCCC3)c([N+](=O)[O-])c2)cc1	i	i	i	8*	-0.72	-7
SMILES	KCNK3 inh	KCNK9 block	KCNQ1 pot	KCNQ1 block	Cl transport mod	hERG rescue
Oc1ccc(NC(=S)N=Nc2c(O)[nH]c3ccccc23)cc1	i	i	i	i	-1.7	-11
CCOc1ccc(NC(=O)c2ccc(N)cc2)cc1	i	i	11*	i	-0.056	-1
CCC(Oc1ccccc1)C(=O)Nc1ccc(S(=O)(=O)N2CCOCC2)cc1 (centres undefined)	i	i	i	i	0.82	5.0*
CC1=C(C#N)C(=O)N(C2CCS(=O)(=O)C2)C(=O)/C1=C\c1ccc(C)o1 (centres undefined)	nt	-6.9*	i	7*	i	-20
CNC(=O)NC(=O)COC(=O)c1ccc(-n2c(C)ccc2C)cc1	i	i	i	i	0.57	-13
CN1CCc2c(sc3c2C(=O)NC(c2ccccc2)N3)C1 (centres undefined)	i	i	i	i	-0.22	-3
Cc1c(Cc2ccc3c(c2)OCO3)sc(NC(=O)C(C)(C)C)c1C#N	i	-7.6*	i	i	-0.0016	-5
COC(=O)Cc1cc(C)cc2c(=O)cc(-c3ccoc3)oc12	i	i	i	i	nt	-4
CCc1nc(SCC(=O)Nc2cc(OC)ccc2OC)c2c(C)c(C)sc2n1	i	-6.6*	i	i	nt	-6
CCCCCCCCN1[C@@H](CC(C)=O)c2cc(C(F)(F)F)ccc2S1(=O)=O	i	i	56*	i	nt	-14
O=C(Nc1ccc(S(=O)(=O)N2CCCCC2)cc1)c1ccc(CN2CCc3ccccc3C2)cc1	i	i	i	6*	-1.2	-11
CCOC(=O)/C(C#N)=C(C)/C=C1\Sc2ccccc2N1CC	i	i	i	i	i	-5
CNc1ncnc2c1cnn2C1CCCCO1 (centres undefined)	i	nt	nt	nt	nt	nt
COc1ccc(S(=O)(=O)N2CCN3CCCC3C2)cc1 (centres undefined)	i	i	i	i	nt	-5
CC(C)C(NC(=O)c1ccccc1F)C(=O)NCCCn1ccnc1 (centres undefined)	i	nt	nt	nt	nt	nt
CCCC1CCC(c2ccc(C(N)=O)cc2)CC1 (centres undefined)	i	i	i	i	1.3	-2
COC(=O)c1ccccc1NC(=S)NC(=O)c1ccc(C)cc1	i	i	i	i	11*	-4
Cc1nn(-c2ccccc2)c(C)c1/C=N/NC(=O)CSc1nnc(SCc2ccccc2Cl)s1	i	i	i	6*	-0.27	-13
Cc1ccc(C)c(S(=O)(=O)C(C#N)c2nc3ccccc3nc2N2CCCC2)c1 (centres undefined)	i	-8.1*	i	i	-2.1	-11
Cc1cccc(Nc2nc(NCc3ccco3)nc(N)c2[N+](=O)[O-])c1	i	i	i	i	0.9	-9
